Measured values reported in ChEMBL document CHEMBL1155020, “Trithiocarbonates as a novel class of HDAC inhibitors: SAR studies, isoenzyme selectivity, and pharmacological profiles” (J Med Chem, 2008).

Assays:
Histone deacetylase [1] = test: Inhibition of nuclear HDAC isolated from human HeLa cells; assay type: cell-based
[2] = biological target: T1, Protein deacetylase HDAC6 (Homo sapiens, UniProt Q9UBN7); test: Inhibition of recombinant HDAC6 expressed in HEK293 cells; assay type: cell-based
T1 sequence (Q9UBN7 whole entry): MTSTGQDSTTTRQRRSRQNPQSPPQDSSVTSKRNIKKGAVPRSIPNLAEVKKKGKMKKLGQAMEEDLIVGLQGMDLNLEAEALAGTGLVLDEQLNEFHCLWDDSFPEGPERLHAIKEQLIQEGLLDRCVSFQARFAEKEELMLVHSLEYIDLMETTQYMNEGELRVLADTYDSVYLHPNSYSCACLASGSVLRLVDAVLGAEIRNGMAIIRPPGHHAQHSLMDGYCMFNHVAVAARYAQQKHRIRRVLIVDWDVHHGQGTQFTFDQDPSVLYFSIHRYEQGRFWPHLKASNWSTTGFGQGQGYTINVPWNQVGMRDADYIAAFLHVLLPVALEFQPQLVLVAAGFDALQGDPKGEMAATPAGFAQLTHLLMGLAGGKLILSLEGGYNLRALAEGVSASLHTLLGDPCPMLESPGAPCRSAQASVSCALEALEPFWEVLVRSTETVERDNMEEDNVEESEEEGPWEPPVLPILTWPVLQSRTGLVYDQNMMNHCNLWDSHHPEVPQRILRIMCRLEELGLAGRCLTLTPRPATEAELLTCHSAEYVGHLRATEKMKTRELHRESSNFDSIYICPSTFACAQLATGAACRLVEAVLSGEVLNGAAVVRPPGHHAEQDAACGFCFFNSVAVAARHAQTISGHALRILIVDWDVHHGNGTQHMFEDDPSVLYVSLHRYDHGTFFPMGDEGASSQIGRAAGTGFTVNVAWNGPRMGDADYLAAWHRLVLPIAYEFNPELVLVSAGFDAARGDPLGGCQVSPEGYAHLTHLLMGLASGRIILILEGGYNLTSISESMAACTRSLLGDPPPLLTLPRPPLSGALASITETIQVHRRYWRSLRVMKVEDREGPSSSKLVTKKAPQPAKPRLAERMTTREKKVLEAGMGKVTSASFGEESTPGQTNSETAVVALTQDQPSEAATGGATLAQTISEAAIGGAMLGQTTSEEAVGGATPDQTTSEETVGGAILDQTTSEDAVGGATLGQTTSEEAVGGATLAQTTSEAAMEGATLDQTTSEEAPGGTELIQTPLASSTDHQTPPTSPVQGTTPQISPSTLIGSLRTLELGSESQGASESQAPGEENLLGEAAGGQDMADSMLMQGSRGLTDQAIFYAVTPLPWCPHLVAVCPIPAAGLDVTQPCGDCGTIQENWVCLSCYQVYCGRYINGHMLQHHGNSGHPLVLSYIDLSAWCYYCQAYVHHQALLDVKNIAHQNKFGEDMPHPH

HeLa = test: Cytotoxicity against human HeLa cells after 72 hrs by alamar blue assay; assay type: functional, cell-based
Summary of the method: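 HeLa cells were seeded at densities allowing growth through 72 h of compound exposure at 37 °C, 5% CO2. Viability was read by Alamar Blue (resazurin) reduction. Replicate assays were averaged, and IC50 was taken from concentration-effect curves.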

Histone deacetylase 1 = Histone deacetylase 1 (Homo sapiens, UniProt Q13547); test: Inhibition of recombinant HDAC1 expressed in HEK293 cells; assay type: cell-based
Chain of Histone deacetylase 1 (Q13547 whole entry): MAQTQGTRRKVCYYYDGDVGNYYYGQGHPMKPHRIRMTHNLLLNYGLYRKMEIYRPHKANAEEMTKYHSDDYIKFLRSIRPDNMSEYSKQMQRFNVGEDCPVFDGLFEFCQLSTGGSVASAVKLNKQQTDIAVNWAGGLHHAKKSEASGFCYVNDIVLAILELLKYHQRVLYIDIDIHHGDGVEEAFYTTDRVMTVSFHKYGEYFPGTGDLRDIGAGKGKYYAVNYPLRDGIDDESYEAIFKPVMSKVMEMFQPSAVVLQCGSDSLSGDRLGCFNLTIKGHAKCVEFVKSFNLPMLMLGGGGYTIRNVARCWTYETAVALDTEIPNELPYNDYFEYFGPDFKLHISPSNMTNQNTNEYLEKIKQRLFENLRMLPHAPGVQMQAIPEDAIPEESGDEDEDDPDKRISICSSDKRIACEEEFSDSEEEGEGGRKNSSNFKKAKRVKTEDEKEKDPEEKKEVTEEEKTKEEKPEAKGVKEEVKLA

Histone deacetylase [3] = test: Inhibition of HDAC in human HeLa cells; assay type: cell-based

Compound	IC50 (Histone deacetylase [1]) [µM]	IC50 [2] [µM]	IC50 (HeLa) [µM]	IC50 (Histone deacetylase 1) [µM]	IC50 (Histone deacetylase [3]) [µM]
COCCSC(=S)SCC(=O)c1ccc(OC)cc1	0.293	2.13	7.88	8.94	5.53
CCSC(=S)SCC(=O)c1ccc(CN(C)C(C)=O)cc1	0.384	0.256	21.5	0.946	6.33
CCSC(=S)SCC(=O)c1ccc(CNC(=O)c2ccccc2)cc1	0.046	0.301	12.7	0.523	0.632
CCSC(=S)SCC(=O)c1ccc(NS(=O)(=O)c2ccccc2)cc1	0.042	0.382	9.04	1.87	0.8
CCSC(=S)SCC(=O)c1cccc(NC(=O)c2cccnc2)c1	0.184	0.038	7.02	0.388	0.646
CCSC(=S)SCC(=O)c1cccc(S(=O)(=O)Nc2ccc(OC)cc2)c1	0.015	0.519	5.17	0.53	2.77
CCSC(=S)SCC(=O)c1cccc(C(=O)NCCOc2ccccc2)c1	0.027	0.198	10.2	0.328	0.5
CCSC(=S)SCC(=O)c1ccc(-c2ccc(N)cn2)s1	0.083	0.043	0.452	0.831	1.18
CCSC(=S)SCC(=O)c1cccc(NC(=O)c2cnc3ccccc3c2)c1	0.036	0.089	9.61	0.592	0.483
CCSC(=S)SCC(=O)c1cccc(NS(=O)(=O)c2ccccc2)c1	0.127	0.104	11.9	1.55	2.78
CCNC(=S)SCC(=O)c1ccc(NC(C)=O)cc1	0.094	0.018	11	0.141	1.12
CCCC(=S)SCC(=O)c1ccc(NC(C)=O)cc1	0.087	0.023	6.41	0.164	1.37
CCSC(=S)SCC(=O)c1ccc(NC(=O)c2cccnc2)cc1	0.174	0.421	5.16	1.16	0.865
CCSC(=S)SCC(=O)c1cccc(CNC(C)=O)c1	6.59	0.816	11.3	38.2	6.82
CCSC(=S)SCC(=O)c1ccc(C(=O)Nc2ccccc2)cc1	0.074	0.521	25.8	27.9	1.11
CCSC(=S)SCC(=O)c1cccc(NS(=O)(=O)c2ccc(Cl)cc2)c1	0.048	1.25	46.6	3.46	9.08
CCSC(=S)SCC(=O)c1ccc(C(=O)NCc2ccccc2)s1	0.019	0.044	13	0.34	0.411
CCSC(=S)SCC(=O)c1ccc(C(=O)N[C@@H](C)c2ccccc2)s1	0.049	0.135	15.8	0.497	1.03
COc1ccc(C(=O)CSC(=S)SCCNC(C)=O)cc1	0.467	1.64	11.1	7.51	3.47
CCSC(=S)SCC(=O)c1ccc(NS(=O)(=O)c2ccc(Cl)cc2)cc1	0.025	0.979	10.4	2.49	1.74
CCCC(=S)SCC(=O)c1ccc(OC)cc1	0.123	0.11	5.71	0.422	3.41

Compound	IC50 (Histone deacetylase [1]) [µM]	IC50 [2] [µM]	IC50 (HeLa) [µM]	IC50 (Histone deacetylase 1) [µM]	IC50 (Histone deacetylase [3]) [µM]
CCSC(=S)SCC(=O)c1ccc(C(=O)NCCOc2ccccc2)cc1	0.032	0.483	18.2	0.712	0.964
CCSC(=S)SCC(=O)c1ccc(NC(=O)Nc2ccccc2)cc1	0.04	0.606	20.2	18.8	1.19
CCSC(=S)SCC(=O)c1ccc(S(=O)(=O)Nc2ccc(OC)cc2)cc1	0.016	0.245	4.32	0.227	0.377
CCSC(=S)SCC(=O)c1ccc(C(=O)NCc2cc(C)cc(C)c2)s1	0.015	0.396	31.3	0.587	0.836
CCSC(=S)SCC(=O)c1ccc(OC)cc1	0.375	1.22	1.96	4.56	4.67
COc1ccc(C(=O)CSC(=S)SCCOc2ccccc2)cc1	0.128	4.57	5.46	9.72	11.6
CCOC(=S)SCC(=O)c1ccc(OC)cc1	0.811	0.448	4.64	1.38	4.72
CCSC(=S)SCC(=O)c1ccc(NC(=O)c2ccccc2)cc1	0.074	0.175	15.8	10.4	7.46
CCSC(=S)SCC(=O)c1cccc(NC(C)=O)c1	0.506	0.329	9.38	2.93	3.28
CCSC(=S)SCC(=O)c1ccc(CCNC(C)=O)cc1	0.587	0.102	12.8	0.607	1.48
CCSC(=S)SCC(=O)c1ccc(NS(C)(=O)=O)cc1	1.26	1.09	45.8	6.11	8.95
CCSC(=S)SCC(=O)c1cccc(C(=O)Nc2ccccc2)c1	0.124	0.517	2.4	1.67	1.23
CCSC(=S)SCC(=O)c1cccc(S(=O)(=O)Nc2cccc(C(N)=O)c2)c1	0.097	0.181	7.74	1.56	1.15
CCSC(=S)SCC(=O)c1ccc(C(=O)Nc2ccccc2)s1	0.063	0.245	50	31.6	0.423
CCOC(=O)SCC(=O)c1ccc(OC)cc1	2.81	5.36	18.5	21.2	9.79
CCSC(=S)SCC(=O)c1cccc(C(=O)NCc2ccccc2)c1	0.049	0.195	13.1	0.672	0.533
CCNC(=S)SCC(=O)c1ccc(OC)cc1	0.195	0.094	7.8	0.215	
CCSC(=S)SCC(=O)c1ccc(CNC(C)=O)cc1	0.719	0.346	17.9	7.12	2.07
CCSC(=S)SCC(=O)c1ccc(NC(=O)c2cnc3ccccc3c2)cc1	0.066	0.119	50	0.98	0.748
CCSC(=S)SCC(=O)c1ccc(CC(=O)NCc2ccc(OC)cc2)s1	0.026	0.175	1.45	0.887	0.6
CCNC(=O)SCC(=O)c1ccc(OC)cc1	0.115	0.132	13.3	0.368	3.18
